Compound activity: PubChem, several laboratories
MT stabilize HCS: microtubule stabilization, imaging screen. 200,000 compounds, 0.83% hits. HeLa tubulin immunostaining HCS, 24 h; share of cells brighter than vehicle mean+2SD. % tubulin-high responders, % at 10 µM;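 active means plate Z-score above 3 for both tubulin-high and condensed-nucleus cell shares, with cell loss under 80%, at 10 µM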;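 further: anti alpha tubulin signal scored within the nucleus-defined area of each cell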
TbHK1 inh: T. brucei hexokinase 1 inhibition; inhibition, % at 10 µM; recombinant TbHK1, G6PDH-coupled NADH A340; 220,000 compounds, 0.11% hits;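 active means inhibition of 50% or more in the single-dose primary screen; inactive means inhibition below 50%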
HMGR II inh: inhibitors of class II HMG-CoA reductase from Enterococcus faecalis; 190,000 compounds, 0.41% hits; inhibition, % at 10 µM; AID 1066; purified E. faecalis HMGR, NADPH absorbance 340 nm kinetic;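 active means inhibition above a set limit, the median over all tested compounds plus 3 SD, cut at about 9.5% in these data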;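 further: enzyme runs in reverse so mevalonate oxidation gives rising NADPH absorbance; 0% = complete reaction with DMSO and 100% = background rate lacking mevalonate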
EP2 modulator: EP2 receptor (human) modulation | 260,000 compounds, 0.83% hits | AID 940 | EP2-expressing cells, cAMP HTRF FRET, PGE2 co-stimulation | induction, % at 25 µM | P43116;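 active means compounds whose cAMP rise, as percent of the full-agonist control response, exceeds 60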;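 further: rat C6 glioma line stably carrying human EP2 under a CMV promoter; the protocol text gives 20 µM as final concentration; 100% = response of wells given 1 µM PGE2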
Target sequence (P43116 whole entry, looked up): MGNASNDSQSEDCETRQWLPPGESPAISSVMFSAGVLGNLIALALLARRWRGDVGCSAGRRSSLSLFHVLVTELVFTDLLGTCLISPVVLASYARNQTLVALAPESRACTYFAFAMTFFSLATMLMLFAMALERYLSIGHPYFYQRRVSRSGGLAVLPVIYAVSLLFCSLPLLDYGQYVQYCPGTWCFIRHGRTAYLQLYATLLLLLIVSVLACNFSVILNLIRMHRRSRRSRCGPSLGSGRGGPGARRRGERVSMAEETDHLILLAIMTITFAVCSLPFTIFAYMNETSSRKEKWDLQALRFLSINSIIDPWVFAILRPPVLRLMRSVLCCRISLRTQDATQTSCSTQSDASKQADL
bCat nuc transl: beta-catenin nuclear translocation modulation | HeLa beta-catenin nuclear translocation, immunofluorescence imaging | nuclear translocation activity, % at 5 µM | 190,000 compounds, 0.3% hits | AID 1665;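 active means nuclear translocation activity above 50% at 5 µM, with a well cell count of 50 or more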;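 further: per-cell ratio of nuclear to cytoplasmic median beta-catenin stain intensity; plate controls were DMSO negative control for no effect and GSK-3 inhibitor IX positive control for full effect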
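test system = HeLa cells, endogenous beta-catenin | dosing = single 5 µM dose plus 0.02–20 µM confirmation series | times = compound treatment 24 h, 37°C, 5% CO2 | technique = beta-catenin immunofluorescence imaging with DAPI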
EP2 antag: inhibitors of human EP2 prostaglandin E2 receptor. P43116. C6 glioma cells expressing human EP2, cAMP TR-FRET; cells stimulated with saturating PGE2. inhibition, % at 25 µM. 260,000 compounds, 0.52% hits;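 active means percent inhibition above 40 after rounding to a whole number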;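 further: rat C6 glioma host cells with rolipram phosphodiesterase inhibitor present; the protocol text gives 20 µM as final concentration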
G6PDH ctr: Leuconostoc glucose-6-phosphate dehydrogenase inhibition, counter-screen | shares compounds with TbHK1 inh | purified G6PDH, NADH absorbance, 1 h | 210 compounds, 7% hits | inhibition, % at 10 µM;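 active means at least 50% inhibition in the glucose-6-phosphate dehydrogenase coupled counterscreen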
TbHK1 confirm: T. brucei hexokinase 1 inhibition, rescreen | 210 compounds, 10% hits | shares compounds with TbHK1 inh | inhibition, % at 10 µM | recombinant TbHK1, G6PDH-coupled NADH A340 absorbance;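 active means inhibition of at least 50% in both of the two screening runs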;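 further: 0% and 100% set by the maximum and minimum signal control wells on each plate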
Starred values were filed as active, the others as inactive; · = not tested or not shown. Shown are actives, neighbours in structure and some others; about 2.4% of the full set was active somewhere.

SMILES	MT stabilize HCS	TbHK1 inh	HMGR II inh	EP2 modulator	bCat nuc transl	EP2 antag	G6PDH ctr	TbHK1 confirm
COc1ccccc1NC(=S)N(Cc1ccccc1)Cc1ccccn1	4	5	-3	34	0	7	·	·
CC(C)C(O)P(=O)(OCc1ccccc1)c1ccc(N(C)C)cc1 (stereo not given)	6	57*	-2	0	3	5	-5	2
CCCn1c(SCC(=O)Nc2ccccc2CC)nnc1C(C)C	5	65*	-1	10	1	10	3	2
COc1ccc(/C=N/N2CCN(c3ccccc3OC)CC2)cc1OC	3	4	4	6	0	6	·	·
COC(=O)c1c(C)[nH]c(C(=O)CSc2ccc(Cl)cc2)c1C	1	50*	-6	-5	0	8	-6	-11
O=C1NN(c2ccc(Cl)c(Cl)c2)C(=O)/C1=C/c1cccc(OC(=O)c2cccs2)c1	2	7	0	-7	2	9	·	·
